Source: ChEMBL document CHEMBL3779767, “Identification of potent and selective MTH1 inhibitors” (Bioorg Med Chem Lett, 2016)
Calls of active or inactive are those of the source. The rule behind the calls is not given here.

Legend:
[1] = Permeability across MDCK cells; format: ADME, cell-based, Canis lupus familiaris; settings: dog, read-out: permeability
How it was run: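 Measured across a confluent MDCK cell monolayer; apparent permeability is reported together with the efflux ratio.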

[2] = Efflux ratio of permeability in MDCK cells; format: ADME, cell-based, Canis lupus familiaris; settings: dog
How it was run: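 Permeability measured across a confluent MDCK cell monolayer, with the efflux ratio reported alongside the permeability value.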

[3] = Plasma protein binding in human plasma at 10 uM after 4 hrs by LC-MS/MS analysis; format: ADME, cell-free; settings: read-out: PPB (converted)
Liver microsome [4] = assay: Intrinsic clearance in human liver microsomes at 1 uM up to 40 mins by LC-MS/MS analysis; format: ADME
MRC5 [5] = assay: Cytotoxicity against human MRC5 cells assessed as change in phenotypic response; format: cell-based
HMEC [6] = assay: Cytotoxicity against human HMEC cells assessed as change in phenotypic response; format: cell-based
BJ [7] = assay: Cytotoxicity against human BJ cells assessed as change in phenotypic response; format: cell-based
[8] = Cytotoxicity against human WI38 cells assessed as change in phenotypic response; format: cell-based; settings: wi-38
NCI-H460 [9] = assay: Antiproliferative activity against human NCI-H460 cells assessed as change in phenotypic response; format: functional, cell-based
U2OS [10] = assay: Antiproliferative activity against human U2OS cells assessed as change in phenotypic response; format: functional, cell-based
SAOS-2 [11] = assay: Antiproliferative activity against human Saos2 cells assessed as change in phenotypic response; format: functional, cell-based
SW480 [12] = assay: Antiproliferative activity against human SW480 cells assessed as change in phenotypic response; format: functional, cell-based
HCT-116 [13] = assay: Antiproliferative activity against human HCT116 cells assessed as change in phenotypic response; format: functional, cell-based
MDA-MB-231 [14] = assay: Antiproliferative activity against human MDA-MB-231 cells assessed as change in phenotypic response; format: functional, cell-based
HeLa [15] = assay: Antiproliferative activity against human HeLa cells assessed as change in phenotypic response; format: functional, cell-based
[16] = Cytotoxicity against human 293T cells assessed as change in phenotypic response; format: cell-based; settings: hek-293t
A549 [17] = assay: Antiproliferative activity against human A549 cells assessed as change in phenotypic response; format: functional, cell-based
[18] = Plasma protein binding in human; format: ADME, cell-free; settings: read-out: PPB (converted)
Liver microsome [19] = assay: Intrinsic clearance in human liver microsomes; format: ADME
[20] = Half life in human liver microsomes; format: ADME
How it was run: (§1)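 Incubated with human or mouse liver microsomes; the read-out was intrinsic clearance alongside half-life, given in hours.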

[21] = Intrinsic clearance in mouse liver microsomes; format: ADME
[22] = Half life in mouse liver microsomes; format: ADME; how it was run: as §1
[23] = Half life in rat plasma; format: ADME, cell-free
How it was run: (§2)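 Plasma stability was measured in human and rat plasma, with half-life reported in hours.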

[24] = Half life in human plasma; format: ADME, cell-free; how it was run: as §2
[25] = Cytotoxicity against human WI38 cells assessed as change in phenotypic response measured after prolonged treatment; format: cell-based; settings: wi-38
NCI-H358 [26] = assay: Antiproliferative activity against human NCI-H358 cells assessed as change in phenotypic response measured after prolonged treatment; format: functional, cell-based
NCI-H460 [27] = assay: Antiproliferative activity against human NCI-H460 cells assessed as change in phenotypic response measured after prolonged treatment; format: functional, cell-based
A549 [28] = assay: Antiproliferative activity against human A549 cells assessed as change in phenotypic response measured after prolonged treatment; format: functional, cell-based
[29] = Cytotoxicity against human 293T cells assessed as change in phenotypic response measured after prolonged treatment; format: cell-based; settings: hek-293t
HeLa [30] = assay: Antiproliferative activity against human HeLa cells assessed as change in phenotypic response measured after prolonged treatment; format: functional, cell-based
MDA-MB-231 [31] = assay: Antiproliferative activity against human MDA-MB-231 cells assessed as change in phenotypic response measured after prolonged treatment; format: functional, cell-based
HCT-116 [32] = assay: Antiproliferative activity against human HCT116 cells assessed as change in phenotypic response measured after prolonged treatment; format: functional, cell-based
SW480 [33] = assay: Antiproliferative activity against human SW480 cells assessed as change in phenotypic response measured after prolonged treatment; format: functional, cell-based
SAOS-2 [34] = assay: Antiproliferative activity against human Saos2 cells assessed as change in phenotypic response measured after prolonged treatment; format: functional, cell-based
U2OS [35] = assay: Antiproliferative activity against human U2OS cells assessed as change in phenotypic response measured after prolonged treatment; format: functional, cell-based
BJ [36] = assay: Cytotoxicity against human BJ cells assessed as change in phenotypic response up to 50 uM; format: cell-based
[37] = Cytotoxicity against human WI38 cells assessed as change in phenotypic response up to 50 uM; format: cell-based; settings: wi-38
HMEC [38] = assay: Cytotoxicity against human HMEC cells assessed as change in phenotypic response up to 50 uM; format: cell-based
MRC5 [39] = assay: Cytotoxicity against human MRC5 cells assessed as change in phenotypic response up to 50 uM; format: cell-based
NCI-H460 [40] = assay: Antiproliferative activity against human NCI-H460 cells assessed as change in phenotypic response up to 50 uM; format: functional, cell-based
A549 [41] = assay: Antiproliferative activity against human A549 cells assessed as change in phenotypic response up to 50 uM; format: functional, cell-based
[42] = Cytotoxicity against human 293T cells assessed as change in phenotypic response up to 50 uM; format: cell-based; settings: hek-293t
HeLa [43] = assay: Antiproliferative activity against human HeLa cells assessed as change in phenotypic response up to 50 uM; format: functional, cell-based
MDA-MB-231 [44] = assay: Antiproliferative activity against human MDA-MB-231 cells assessed as change in phenotypic response up to 50 uM; format: functional, cell-based
HCT-116 [45] = assay: Antiproliferative activity against human HCT116 cells assessed as change in phenotypic response up to 50 uM; format: functional, cell-based
SW480 [46] = assay: Antiproliferative activity against human SW480 cells assessed as change in phenotypic response up to 50 uM; format: functional, cell-based
SAOS-2 [47] = assay: Antiproliferative activity against human Saos2 cells assessed as change in phenotypic response up to 50 uM; format: functional, cell-based
U2OS [48] = assay: Antiproliferative activity against human U2OS cells assessed as change in phenotypic response up to 50 uM; format: functional, cell-based
BJ [49] = assay: Cytotoxicity against human BJ cells assessed as change in phenotypic response measured after prolonged treatment; format: cell-based
HMEC [50] = assay: Cytotoxicity against human HMEC cells assessed as change in phenotypic response measured after prolonged treatment; format: cell-based
MRC5 [51] = assay: Cytotoxicity against human MRC5 cells assessed as change in phenotypic response measured after prolonged treatment; format: cell-based
UOK 262 [52] = assay: Antiproliferative activity against human UOK 262 cells assessed as change in phenotypic response up to 50 uM; format: functional, cell-based
UOK 262 [53] = assay: Antiproliferative activity against human UOK 262 cells assessed as change in phenotypic response measured after prolonged treatment; format: functional, cell-based
NCI-H358 [54] = assay: Antiproliferative activity against human NCI-H358 cells assessed as change in phenotypic response up to 50 uM; format: functional, cell-based

CNc1cc(-c2cccc(Cl)c2Cl)nc(N)n1
Papp [1]: 30 ×10⁻⁶ cm/s
efflux ratio [2]: 0.8
fraction unbound at 4 h, 10 µM [3]: 0.08
CLH (Liver microsome [4]): 54 µL/min/mg
Activity (MRC5 [5]): Toxic
Activity (HMEC [6]): Toxic
Activity (BJ [7]): Toxic
Activity [8]: Toxic
Activity (NCI-H460 [9]): Active
Activity (U2OS [10]): Active
Activity (SAOS-2 [11]): Active
Activity (SW480 [12]): Active
Activity (HCT-116 [13]): Active
Activity (MDA-MB-231 [14]): Active
Activity (HeLa [15]): Active
Activity [16]: Toxic
Activity (A549 [17]): Active

Nc1nc(NC2CC2)cc(-c2cccc(Cl)c2Cl)n1
Activity (MRC5 [5]): Toxic
Activity (HMEC [6]): Toxic
Activity (BJ [7]): Toxic
Activity [8]: Toxic
Activity (NCI-H460 [9]): Active
Activity (U2OS [10]): Active
Activity (SAOS-2 [11]): Active
Activity (SW480 [12]): Active
Activity (HCT-116 [13]): Active
Activity (MDA-MB-231 [14]): Active
Activity (HeLa [15]): Active
Activity [16]: Toxic
Activity (A549 [17]): Active

Cc1cnc(N)nc1OCC(C)(C)C
Papp [1]: 37 ×10⁻⁶ cm/s
efflux ratio [2]: 0.8
fraction unbound [18]: 0.06
CLH (Liver microsome [19]): 82 µL/min/mg
half-life [20]: 0.5 h
CLH [21]: 280 µL/min/mg
half-life [22]: 0.3 h
half-life [23]: 20 h
half-life [24]: 19 h
Activity [25]: Non-toxic
Activity (NCI-H358 [26]): inactive
Activity (NCI-H460 [27]): inactive
Activity (A549 [28]): inactive
Activity [29]: Non-toxic
Activity (HeLa [30]): inactive
Activity (MDA-MB-231 [31]): inactive
Activity (HCT-116 [32]): inactive
Activity (SW480 [33]): inactive
Activity (SAOS-2 [34]): inactive
Activity (U2OS [35]): inactive
Activity (BJ [36]): Non-toxic
Activity [37]: Non-toxic
Activity (HMEC [38]): Non-toxic
Activity (MRC5 [39]): Non-toxic
Activity (NCI-H460 [40]): inactive
Activity (A549 [41]): inactive
Activity [42]: Non-toxic
Activity (HeLa [43]): inactive
Activity (MDA-MB-231 [44]): inactive
Activity (HCT-116 [45]): inactive
Activity (SW480 [46]): inactive
Activity (SAOS-2 [47]): inactive
Activity (U2OS [48]): inactive
Activity (BJ [49]): Non-toxic
Activity (HMEC [50]): Non-toxic
Activity (MRC5 [51]): Non-toxic
Activity (UOK 262 [52]): inactive
Activity (UOK 262 [53]): inactive
Activity (NCI-H358 [54]): inactive
